High-throughput results as filed in PubChem BioAssay.
INS promoter act = TRM-6 insulin promoter activation; activation, % at 2 µM; AID 1296; actives 0.81% (n = 130,000); TRM-6 cells, insulin promoter eGFP reporter, imaging; plate-scaled: unstimulated 0, stimulated control 100;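 active = activation at 2 µM above a set limit, confirmed on inspection of the cell images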;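 note: share of cells whose green reporter signal exceeds an intensity cutoff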
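Material: Human fetal islet-derived TRM-6 cells with tamoxifen-inducible insulin promoter–eGFP reporter | Medium: Low-glucose (5.5 mM) medium with tamoxifen | Probe or stimulus: Tamoxifen inducer, 0.75 µM, in seeding medium | Schedule: Tamoxifen pre-incubation 15 h overnight, then compound exposure 48 h at 37 °C | Detection: High-content imaging of fixed cells with Hoechst nuclear stain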
Numbers without * were called inactive. Only a selection was taken, and hits are over-represented in it overall.

SMILES	INS promoter act
CCN1C=CC2=C(C#N)C(N)C(C#N)(C#N)C(c3ccccc3C(F)(F)F)C2C1 (stereo not drawn)	371
COc1ccc(/C=N\NC(=O)C2C(=O)NCC2c2ccccc2)cc1O (stereo not drawn)	3
Cc1cc(Cl)ccc1OCC(=O)N1CCCCC1	-7
O=C(NCCCN1CCOCC1)c1cc2ccccc2o1	3
Cc1ccnc(NC(=O)CS(=O)(=O)Cc2ccccc2)c1	550*
CCn1nnnc1NCc1ccc(OCc2c(F)cccc2Cl)c(OC)c1	107
CC1CCc2c(sc(N)c2C(=O)OC(C)C)C1 (stereo not drawn)	-7
CCn1c(SCC(=O)Nc2ccccc2)nnc1-c1ccc(S(=O)(=O)N2CCOCC2)cc1	-3
CC1=C(C(=O)Nc2ccc(F)cc2)C(c2ccc(C)o2)C2=C(CC(C)(C)CC2=O)N1 (stereo not drawn)	296
CCOC(=O)C1(CC2CC2)CCN(Cc2ccc(OC)cc2F)CC1	5
COc1ccc(NC(=O)C/C(C)=N/NC(=O)C(=O)Nc2cccc(Cl)c2C)c(OC)c1	-7
Cc1ccc(C2C(C#N)=C(N)SC(N)=C2C#N)cc1	121*
COc1cc(-c2nc(CN3CCN(CC(C)C)C(=O)[C@@H]3C)c(C)o2)ccc1F	270*
COC(=O)CCCC(=O)Nc1ccc(Br)cc1	0
COc1ccc(NC(=O)COC(=O)C2CC3C=CC2C3)cc1 (stereo not drawn)	-79
COC(=O)c1cccc(Cn2nc(C)c([N+](=O)[O-])c2C)c1	0
Cn1ncc(Cl)c1C(=O)Nc1ccc(Cl)cn1	0
O=S(=O)(c1ccccc1)N1CCN=C1SCc1ccccc1	0
C=CCn1c(SCC(=O)c2ccc(OC)cc2)nnc1-c1cc2cccc(OC)c2o1	-5
O=c1[nH]c(CN2CCN(Cc3ccc4c(c3)OCO4)CC2)nc2ccccc12	3
Cn1cccc1C(=O)OCC(=O)c1cc2ccccc2o1	185*
O=C(N/N=C\c1cccc(OC(=O)c2ccco2)c1)c1ccc2c(c1)OCO2	4
Cc1c2c([n+]3n1CCC3)CC(C)(C)CC2=O	-7
CCC(C)(C)NC(=O)C(c1cccn1C)N(C(=O)Cn1nnc2ccccc21)c1ccc(OC)cc1 (stereo not drawn)	150*
CC1CCCCN1C(=O)CNCC1CCCO1 (stereo not drawn)	8
SMILES	INS promoter act
O=C(NN1CCOCC1)C12CC3CC(CC(C3)C1)C2	-4
O=C(O)c1ccccc1C(=O)N1CCN(C(=O)c2ccccc2Cl)CC1	7
Cc1ccc(CC2SC(=O)NC2=O)cc1Cl (stereo not drawn)	9
Cc1ccc(NC(=S)N/C(=N/S(=O)(=O)c2ccccc2)c2ccccc2)cc1	-6
Cc1nc(-c2cccc(NS(=O)(=O)c3cccc4ccccc34)c2)cs1	-7
Cc1ccc(OCn2c(=O)sc3ccccc32)cc1	437*
Cc1ccc(S(=O)(=O)NCCCN2CCOCC2)c(C)c1	10
COC(=O)Cn1ncc(N2C3CC(CC(C)(C)C3)C2C)c(Cl)c1=O (stereo not drawn)	3
COc1ccc(C2(CNC(=O)Cc3ccc(OC)c(OC)c3)CCOCC2)cc1	-8
O=S(=O)(Cc1ccc(Cl)cc1)CC(O)COCc1ccccc1 (stereo not drawn)	307
CCOc1cc(/C=N/NC(=S)Nc2ccccc2C(F)(F)F)ccc1OCC(=O)N1CCOCC1	-7
CCOC(=O)C(Cc1c[nH]c2ccccc12)NC(=O)c1ccco1 (stereo not drawn)	-9
Cc1cc2c(=O)n(NC(N)=O)c(C)nc2s1	0
CCCCCNC(=O)N[C@H](C(=O)O)C(C)C	0
CC(C)c1ccc(/C=N/NC(=O)c2cccc(Cl)c2)cc1	517*
CCOC(=O)c1[nH]c2ccccc2c1NC(=O)c1ccc(S(=O)(=O)N2CCCC2)cc1	2
c1ccc(Oc2ccc(-c3ccnc4nc(N5CCOCC5)nn34)cc2)cc1	-3
CCOC(=O)C1CCN(S(=O)(=O)c2ccc(C)c(C)c2)CC1	206*
CC1(CCc2ccccc2)NC(=S)N(c2ccccc2)N1 (stereo not drawn)	-4
COc1ccc(NS(=O)(=O)c2cc(C(=O)N3CCN(C(C)=O)CC3)ccc2Cl)cc1	7
Cc1nn2c(=O)cc(COC(=O)c3ccc(S(=O)(=O)N4CCCCC4)cc3)nc2s1	0
N#CC1=C(N)Oc2n[nH]c(-c3cccs3)c2C1c1ccsc1 (stereo not drawn)	324
Cc1cccn2c(=O)c3cc(C(=O)NCCCN4CCCC4=O)n(C)c3nc12	0
Cc1ccc(CO/N=C\Cc2snc(Sc3ncc(C(F)(F)F)cc3Cl)c2C#N)cc1	-3
COc1ccc(C(=O)Nc2cc(C(C)=O)c(/C=C/N(C)C)oc2=O)cc1	-3
SMILES	INS promoter act
COCCn1c(=S)[nH]c2cc(OC)c(OC)cc2c1=O	5
CC1CCN(CC(O)COC2CC(C)CCC2C(C)C)CC1 (stereo not drawn)	543*
CCOC(=O)/C(C#N)=C\C1=C(N2CCCC2)CC(C)(C)OC1	-3
CCOC(=O)C1CCCN(C(=O)c2cc(-c3ccccc3)on2)C1 (stereo not drawn)	32
O=C(N/N=C/c1ccc([N+](=O)[O-])o1)C1CC1	-6
O=c1c(/C=C(\O)c2ccc(F)cc2)nc2ccccc2n1-c1ccccc1	128*
CSc1nn2c(C)c(C)c(C)nc2c1C#N	322*
O=C(CN1C(=O)c2cccc3cccc(c23)C1=O)N1CCOCC1	-8
CC(=O)N/C(=C/c1ccc2c(c1)OCO2)C(=O)NCCCO	5
CCOC(=O)C(NC(=O)c1ccccc1)(OCc1ccc(F)cc1)C(F)(F)F (stereo not drawn)	6
C=CCn1c(SCCOc2ccc(OC)cc2)nnc1C(C)NC(=O)c1ccc(OC)cc1 (stereo not drawn)	10
Cc1ccc(CN2CCN(C(=O)c3ccncc3)CC2)cc1	-4
CCOC(=O)C(CC)Sc1ncnc2nc[nH]c12 (stereo not drawn)	-3
Cc1cccc2cc3c(N)c(C(=O)N4CCc5ccccc54)sc3nc12	233*
CCOc1ccc(N=Nc2c(C)noc2C)cc1	0
CCCn1c(CN(C)Cc2ccccc2)nc2c1c(=O)n(C)c(=O)n2C	0
C=CCOC(=O)C1=C(C)Nc2nnnn2C1c1ccc(OC)cc1OC (stereo not drawn)	3
COc1cc(OC)cc(-c2nnc(SCC(=O)N3CCOCC3)o2)c1	-6
CCOc1ccccc1C1NC(=O)NC(C)=C1C(=O)OC1CCCC1C (stereo not drawn)	5
Cc1ccc2cc(CN(Cc3ccco3)C(=S)NCC3CCCO3)c(=O)[nH]c2c1C (stereo not drawn)	-8
OCc1nc2ccccc2n1CC(O)Cn1ccc2ccccc21 (stereo not drawn)	91*
CCC(C(=O)Nc1cc(C(=O)Nc2cc(C)ccn2)ccc1Cl)c1ccccc1 (stereo not drawn)	0
Cc1ncc([N+](=O)[O-])n1CC(=O)NCc1ccccc1	-7
CCOC(=O)C1=C(c2ccccc2)OC(N)=C(C#N)C1c1cccnc1 (stereo not drawn)	-7
Cc1cccc2cc(CN(Cc3ccccc3)C(=O)N3CCOCC3)c3nnnn3c12	148
c1ccc(-c2cn3c4c(sc3n2)CCCC4)cc1	0
CCN(c1ccccc1)S(=O)(=O)c1ccc(C(=O)NCCCn2ccnc2)cc1	9
O=C(Nc1nnc(C2CC2)s1)c1cc(-c2ccccc2)nn1-c1ccccc1	6
O=C(CC1NC(=O)NC1=O)Nc1cccc2ccccc12 (stereo not drawn)	569*
COC(=O)c1sc2cc([N+](=O)[O-])cc(SCC(C)C)c2c1N	590*
